Data published in ChEMBL document CHEMBL1124462, “Synthesis, DNA binding, and biological evaluation of synthetic precursors and novel analogues of netropsin” (J Med Chem, 1989).
In brackets after ≈: the same amount, converted by molar mass.

Tests used:
Raji = test: Dose required to inhibit Human B-Lymphoblast (Raji) cell proliferation by 50%; assay type: functional; settings: read-out: CD50 (the source's name)
Oryctolagus cuniculus = species on record: Oryctolagus cuniculus; test: Minimum cytotoxic concentration required to cause a microscopically detectable alteration of normal cell morphology and show antiviral activity in primary rabbit kidney (PRK) cells; assay type: functional
Nucleic Acid [1] = test: Association constant against polynucleotide poly (dG-dC); assay type: nucleic-acid assay
In short: (§1)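 Competition with ethidium bromide binding at 25 °C in 0.01 M cacodylate buffer, pH 7.0, with 1.26 μM ethidium bromide and 1 μM polynucleotide. Bound ethidium is estimated from its fluorescence increase (V = 34 for poly(dA-dT), 25 for poly(dG-dC)). IC50 for 50% ethidium displacement comes from a fitted competition sigmoid. Kapp is calculated from IC50 assuming a binding size of four base pairs.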

Sindbis virus = test: Minimum inhibitory concentration required to reduce Sindbis virus induced cytopathogenicity by 50% in african green monkey (VeroB) cells; assay type: functional
In short: (§2)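 Cell cultures (PRK, HeLa or Vero B) are infected at 100 × CCID50. Cytopathogenicity is recorded once it reaches completion in the untreated virus-infected controls. The minimum inhibitory concentration is given in μg/mL.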

HeLa [2] = test: Minimum cytotoxic concentration required to cause a microscopically detectable alteration of normal cell morphology and show antiviral activity in HeLa cells; assay type: functional; settings: Homo sapiens
In short: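 HeLa cell cultures exposed to compound for the same duration as the antiviral assay, then examined microscopically. The minimum cytotoxic concentration is the lowest level causing detectable alteration of normal cell morphology. Values are in μg/mL.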

[3] = test system: Mammalian orthoreovirus 1; test: Minimum inhibitory concentration required to reduce reovirus-1 induced cytopathogenicity by 50% in african green monkey (VeroB)cells; assay type: functional; in short: as §2
L1210 = test: Dose required to inhibit Murine leukemia (L1210) cell proliferation by 50%; assay type: functional; settings: Mus musculus, read-out: CD50 (the source's name)
Vero [4] = test: Minimum inhibitory concentration required to reduce Coxsackie virus B4 induced cytopathogenicity by 50% in african green monkey (VeroB) cells; assay type: functional, Coxsackievirus B4; settings: Chlorocebus sabaeus; in short: as §2
Vero [5] = test: Minimum inhibitory concentration required to reduce parainfluenza virus-3 induced cytopathogenicity by 50% in african green monkey (VeroB) cells; assay type: functional, Human respirovirus 3; settings: Chlorocebus sabaeus; in short: as §2
Human alphaherpesvirus 2 = test: Minimum inhibitory concentration required to reduce herpes simplex virus-2(G) induced cytopathogenicity by 50% in primary rabbit kidney cells (PRK); assay type: functional; in short: as §2
Vero [6] = test: Minimum cytotoxic concentration required to cause a microscopically detectable alteration of normal cell morphology and show antiviral activity in african green monkey (Vero B) cells; assay type: functional; settings: Chlorocebus sabaeus
Human alphaherpesvirus 1 = test: Minimum inhibitory concentration required to reduce herpes simplex virus-1 (KOS) induced cytopathogenicity by 50% in primary rabbit kidney cells(PRK); assay type: functional; in short: as §2
Nucleic Acid [7] = test: Ratio of association constant of poly(dA-dT) and poly(dG-dC); assay type: nucleic-acid assay
In short: (§3)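 Kapp for poly(dA-dT) and for poly(dG-dC) is each determined by ethidium bromide competition in 0.01 M cacodylate, pH 7.0, 25 °C, with 1.26 μM ethidium and 1 μM polynucleotide. IC50 comes from a fitted competition sigmoid and is converted to Kapp assuming a four-base-pair binding size. The ratio is taken between the two polynucleotides.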

HeLa [8] = test: Minimum inhibitory concentration required to reduce Coxsackie virus B4 induced cytopathogenicity by 50% in HeLa cells; assay type: functional; settings: Homo sapiens; in short: as §2
[9] = Dose required to inhibit Human T-Lymphoblast (Molt/4F) cell proliferation by 50%; assay type: functional; settings: read-out: CD50 (the source's name)
[10] = test system: Vesicular stomatitis virus; test: (§4) Minimum inhibitory concentration required to reduce vesicular stomatitis virus induced cytopathogenicity by 50% in primary rabbit kidney cells (PRK); assay type: functional
Nucleic Acid [11] = test: Association constant against the polynucleotide poly(dA-dT); assay type: nucleic-acid assay; in short: as §1
Semliki Forest virus = test: Minimum inhibitory concentration required to reduce semliki forest virus induced cytopathogenicity by 50% in african green monkey (VeroB) cells; assay type: functional; in short: as §2
HeLa [12] = test: Minimum inhibitory concentration required to reduce vesicular stomatitis virus induced cytopathogenicity by 50% in HeLa cells; assay type: functional; settings: Homo sapiens
HeLa [13] = test: Minimum inhibitory concentration required to reduce polio virus -1 induced cytopathogenicity by 50% in HeLa cells; assay type: functional; settings: Homo sapiens
[14] = Minimum inhibitory concentration required to reduce herpes simplex virus-1 (KOS)induced cytopathogenicity by 50% in primary rabbit kidney cells (PRK); assay type: functional; settings: Oryctolagus cuniculus
[15] = Minimum inhibitory concentration required to reduce herpes simplex virus-2 (G)induced cytopathogenicity by 50% in primary rabbit kidney cells (PRK); assay type: functional; settings: Oryctolagus cuniculus
[16] = as §4; assay type: functional; settings: Oryctolagus cuniculus
FM3A = test: In vitro inhibition of FM3A (murine mammary carcinoma) cell proliferation.; assay type: functional; settings: Mus musculus, read-out: CD50 (the source's name)
Nucleic Acid [17] = test: Association constant against the polynucleotide poly (dA-dT).; assay type: nucleic-acid assay; in short: as §1
Nucleic Acid [18] = test: Ratio of association constant of poly (dA-dT) and poly (dG-dC); assay type: nucleic-acid assay; in short: as §3

SMILES | CC50 (Raji) [µg/mL] | MCC (Oryctolagus cuniculus) [µg/mL] | K app (Nucleic Acid [1]) [M⁻¹] | MIC (Sindbis virus) [µg/mL] | MCC (HeLa [2]) [µg/mL] | MIC [3] [µg/mL] | CC50 (L1210) [µg/mL] | MIC (Vero [4]) [µg/mL] | MIC (Vero [5]) [µg/mL] | MIC (Human alphaherpesvirus 2) [µg/mL] | MCC (Vero [6]) [µg/mL] | MIC (Human alphaherpesvirus 1) [µg/mL] | MIC (HeLa [8]) [µg/mL] | CC50 [9] [µg/mL] | MIC [10] [µg/mL] | MIC (Semliki Forest virus) [µg/mL] | MIC (HeLa [12]) [µg/mL] | MIC (HeLa [13]) [µg/mL] | further results
Cn1cc(NC(=O)c2cc([N+](=O)[O-])cn2C)cc1C(=O)NCCC(=N)N | > 100 | 400 | < 100 | > 300 | > 400 | > 100 | > 100 | > 200 | > 200 | > 200 | 400 | > 200 | > 400 | > 100 | > 100 | 300 (≈ 830 µM) | – | – | Ratio (Nucleic Acid [7]): > 120; K app (Nucleic Acid [11]): 12000 M⁻¹
NC(=O)c1ncn([C@@H]2O[C@H](CO)[C@@H](O)[C@H]2O)n1 [RIBAVIRIN] | – | >400 | – | 70 (≈ 287 µM) | > 200 | 20 (≈ 81.9 µM) | – | 70 (≈ 287 µM) | 20 (≈ 81.9 µM) | – | > 400 | – | 70 (≈ 287 µM) | – | – | 150 (≈ 614 µM) | 20 (≈ 81.9 µM) | 70 (≈ 287 µM) | MIC [14]: > 400 µg/mL; MIC [15]: > 400 µg/mL; MIC [16]: > 400 µg/mL
C[C@H](NC(=O)c1cc(NC(=O)c2cc([N+](=O)[O-])cn2C)cn1C)C(=O)N[C@@H](C)C(=O)N[C@@H](C)C(=O)OC(C)(C)C | > 100 | >400 | 750 | > 200 | > 400 | > 200 | > 100 | > 200 | > 400 | > 200 | > 400 | > 100 | > 200 | > 100 | > 100 | > 200 | – | > 400 | CC50 (FM3A): > 100 µg/mL; Ratio (Nucleic Acid [7]): < 0.13; K app (Nucleic Acid [11]): < 100 M⁻¹
Cn1c(C(=O)O)ccc1[N+](=O)[O-] | > 50 | >400 | – | > 100 | > 400 | > 100 | > 50 | > 100 | > 200 | > 400 | > 400 | > 400 | 70 (≈ 411 µM) | > 50 | > 400 | > 200 | > 200 | > 400 | –
Cn1cc([N+](=O)[O-])cc1C(=O)NCCC#N | > 50 | >400 | < 100 | > 100 | > 400 | > 200 | > 50 | > 100 | > 400 | > 200 | > 400 | > 400 | 150 (≈ 675 µM) | > 50 | > 400 | > 100 | > 400 | > 400 | K app (Nucleic Acid [17]): < 100 M⁻¹
CC(NC(=O)c1cc(NC(=O)c2cc([N+](=O)[O-])cn2C)cn1C)C(=O)OC(C)(C)C (configuration not stated) | 33.8 (≈ 80.6 µM) | >100 | 400 | > 40 | > 100 | > 40 | 37.8 (≈ 90.1 µM) | 20 (≈ 47.7 µM) | 20 (≈ 47.7 µM) | > 40 | > 100 | > 40 | > 100 | 26.6 (≈ 63.4 µM) | > 40 | > 40 | – | > 40 | CC50 (FM3A): 27.7 µg/mL (≈ 66 µM); Ratio (Nucleic Acid [18]): 0.5; K app (Nucleic Acid [17]): 200 M⁻¹
Nc1ncnc2c1ccn2[C@@H]1O[C@H](CO)[C@@H](O)[C@H]1O [TUBERCIDIN] | – | >0.4 | – | 0.1 (≈ 0.376 µM) | > 0.4 | 0.07 (≈ 0.263 µM) | – | 0.07 (≈ 0.263 µM) | 0.07 (≈ 0.263 µM) | – | > 0.4 | – | 0.07 (≈ 0.263 µM) | – | – | > 0.4 | 0.07 (≈ 0.263 µM) | 0.07 (≈ 0.263 µM) | MIC [14]: > 0.1 µg/mL; MIC [15]: > 0.1 µg/mL; MIC [16]: 0.2 µg/mL (≈ 0.751 µM)
